# TbMetRS inhib: Trypanosoma brucei MetRS inhibition | AID 624268 | inhibition, % at 11.9 µM | purified T. brucei MetRS, ATP depletion, Kinase-Glo luminescence | 0.4% of 360,000 active;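 active = inhibition above a per-plate cutoff of the control wells' mean inhibition plus 3 SD, cut at about 5.5% in these data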;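 note: 0% = DMSO wells median and 100% = median of wells with control inhibitor compound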
#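 Material – parasite MetRS enzyme · Medium – HEPES-MgCl2-KCl buffer plus DTT, spermine, BSA, pyrophosphatase · Reagent – ATP, methionine and E. coli bulk tRNA substrates · Times – 15 min enzyme-compound preincubation, 2 h reaction, 10 min detection, 25 °C · Measured by – luminescence of leftover ATP · Evaluation – percent inhibition relative to median high and low control wells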
# CHOP inhibitor: blocks CHOP induction under ER stress. inhibition, % at 10 µM. 3.8% of 220,000 active. AID 2732. CHO-K1 CHOP-promoter luciferase, tunicamycin-induced, 15-18 h;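 active = compounds that reduced the stress-induced luciferase reporter signal by more than about 70% of percent inhibition, limit read from the data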;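 note: 0% = tunicamycin plus vehicle and 100% = wells without tunicamycin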
# GRIN3A LBD mod: modulates the human NR3A ligand-binding domain; AID 1259313; 2.5% of 340,000 active; NR3A LBD differential scanning fluorimetry, Tm shift; 0% = protein alone, 100% = glycine-bound protein; Tm shift relative to glycine control, % at 25 µM;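 active = melting temperature shift of at least 10% of the positive control shift, at one fixed dose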
# EBV gp42 inh: blocks Epstein-Barr virus glycoprotein 42 binding. Fluorescence polarization binding assay, mP read-out. Q1HVG2. AID 1085. inhibition, % (tested at 21.74 µM). 0.42% of 220,000 active; in the data active = inhibition above about 50%
# Target sequence (Q1HVG2 whole entry, looked up): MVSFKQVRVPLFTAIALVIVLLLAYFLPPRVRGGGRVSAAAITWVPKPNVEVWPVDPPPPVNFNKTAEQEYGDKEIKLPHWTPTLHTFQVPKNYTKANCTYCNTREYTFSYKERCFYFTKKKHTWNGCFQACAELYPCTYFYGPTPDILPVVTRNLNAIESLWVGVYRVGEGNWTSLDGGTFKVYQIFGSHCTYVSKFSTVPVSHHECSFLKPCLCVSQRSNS
# WT yeast gro inh: growth inhibition of WT yeast, mitochondrial fusion screen; mitochondrial fusion phenotypic screen, WT strain; inhibition, % at 10 µM; 2.1% of 190,000 active; in the data active = inhibition above about 58%; tested in S. cerevisiae
# MPTP inh: permeability transition pore inhibition; isolated mouse mitochondria, Ca2+ swelling absorbance, 30 min; inhibition, % at 10 µM; 1.4% of 360,000 active; AID 602449;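 active = inhibition of 50% or more, scaled per plate between neutral and stimulator controls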;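 note: 0% = DMSO wells given calcium and 100% = 1 mM EGTA wells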
# Numbers without * were called inactive; x = no result shown. The list is not random: actives were taken first. Their share in the collection is about 6.4%.
SMILES,TbMetRS inhib,CHOP inhibitor,GRIN3A LBD mod,EBV gp42 inh,WT yeast gro inh,MPTP inh
N#Cc1c(N)n(CCc2ccc(F)cc2)c2nc3ccccc3nc12,4,71*,-3,-2,-4,3
CC1(C)C(=O)OC(c2ccccc2)C(C)(C)C1=O (stereo not given),1,10,-2,-14,x,4
Cc1cnc(C(=O)OCC(=O)Nc2cc(Cl)cc(Cl)c2)cn1,0,-14,13*,-13,-4,1
CCc1ccc(N2CC(C(=O)OCc3csc(CC(=O)Nc4ccccc4C)n3)CC2=O)cc1 (stereo not given),0,x,0,x,x,1
CCCCC#Cc1ccccc1CC(=O)Nc1ccccc1,0,24,-2,-7,-3,-1
CC1CCN(S(=O)(=O)c2ccc(NC(=O)Cc3ccccc3)cc2)CC1,0,85*,-2,3,15,18
CC(=O)Nc1ccc(NC(=O)C(C)Sc2nc3ccccc3c(=O)n2CC2CCCO2)cc1 (stereo not given),0,x,2,x,x,0
COc1cccc2cc(C(=O)N3CCN(c4ccccc4F)CC3)c(=O)oc12,1,4,1,-8,9,-1
C(=N\Nc1nc2ccccc2s1)/c1ccc2c(c1)OCO2,1,-21,9,-18,17,0
CCOc1ccccc1OCCn1ncc2ccc(OC)c(OC)c2c1=O,0,-6,-1,-11,-11,0
O=C(Cc1c[nH]c2ccccc12)NCc1ccncc1,-1,x,1,x,x,3
Cn1c(SCC(=O)Nc2cccc(F)c2)nc2c([nH]c3ccccc32)c1=O,-1,54,29*,-9,3,5
Nc1cc(=O)[nH]c(SCC(=O)Nc2ccc(S(=O)(=O)N3CCOCC3)cc2)n1,1,8,-3,-16,18,0
CCOC(=O)c1c(/N=C/N(C)C)sc(/C=N/Nc2ccccc2)c1-c1ccccc1,-1,82*,-2,-59,-28,4
Cc1c(/C=N/NC(=O)CNc2ccccc2)c2ccccn2c1C(=O)c1ccc(Cl)cc1,-1,44,6,-25,14,0
O=C(Nc1nnc(-c2ccco2)o1)c1ccc(Cl)cc1,0,-13,-1,1,65*,-3
O=C(c1ccc(-c2ccccc2)cc1)c1ccccc1C(=O)N1CCOCC1,-1,-23,1,-17,-2,-2
Cc1ccc(Nc2nc(N/N=C/c3c[nH]c4ccccc34)nc(N3CCOCC3)n2)cc1,0,95*,29*,2,38,-3
O=S(=O)(c1ccccc1)N1CCN(c2cccc(Cl)c2)CC1,-1,x,0,x,x,1
CC(C)(C)c1ccc(NC(=O)CNC2CCCc3ccccc32)cc1 (stereo not given),0,91*,-4,5,81*,2
O=C(CCc1nc(-c2ccccc2)no1)NCCc1ccccc1,1,-11,-2,-4,62*,0
Cc1ccc(C)c(OCCC(=O)OCC(=O)NC(=O)NC2CCCC2)c1,0,x,1,x,x,0
Oc1ccc(N=Cc2ccc(-c3cccs3)s2)cc1,1,-21,27*,-5,3,-1
N#Cc1ccccc1NC(=O)CC1c2ccccc2Oc2ccccc21,0,14,13*,2,10,2
C=CCn1c(=O)/c(=C2/Sc3ccccc3N2CC)s/c1=C1/C(=O)NN=C1C,x,7,x,-67,-7,x
COc1ccc(C(O)(C(=O)NNc2ccc(C)cc2)c2cccs2)cc1 (stereo not given),-3,-36,0,-16,0,-1
NNc1nc2ccc(F)cc2s1,-1,6,1,-2,65*,4
O=C(Cc1nc(=O)c2ccccc2s1)Nc1ccccc1,0,-12,18*,-21,-14,14
C=CCc1ccccc1OCC(O)CN1CCN(c2ccccc2F)CC1 (stereo not given),-1,78*,-1,-8,22,0

# High-throughput results as filed in PubChem.
